Legend:
[1] = Displacement of [3H]WAY-100635 from 5-HT1A receptor in pig cortex membranes; assay type: cell membranes, Sus scrofa
[2] = target: T1, 5-hydroxytryptamine receptor 1A (Homo sapiens, UniProt P08908); experiment: Intrinsic activity at human 5-HT1A receptor expressed in CHO cells assessed as increase of serotonin-induced [35S]GTPgammaS binding; assay type: functional, cell-based
T1 sequence (P08908 whole entry): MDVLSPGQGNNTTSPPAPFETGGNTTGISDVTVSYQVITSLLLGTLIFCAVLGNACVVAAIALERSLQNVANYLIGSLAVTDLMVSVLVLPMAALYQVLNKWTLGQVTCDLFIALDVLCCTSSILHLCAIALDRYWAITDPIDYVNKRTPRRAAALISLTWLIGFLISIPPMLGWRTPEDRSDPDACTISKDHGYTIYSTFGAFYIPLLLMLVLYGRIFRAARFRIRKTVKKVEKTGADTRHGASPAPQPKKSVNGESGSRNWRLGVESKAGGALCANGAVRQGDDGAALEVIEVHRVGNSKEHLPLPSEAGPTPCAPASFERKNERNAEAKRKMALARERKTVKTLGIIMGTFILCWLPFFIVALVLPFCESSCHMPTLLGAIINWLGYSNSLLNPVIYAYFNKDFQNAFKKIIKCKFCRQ
In short: (§1)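 Membranes from CHO cells stably expressing human 5-HT1A were incubated with 0.1 nM [35S]GTPγS and test compound at eight concentrations (0.01-10000 nM), in hexaduplicate. Values come from a mean curve of four experiments. Emax is expressed relative to the maximal serotonin effect.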

[3] = target: T2, 5-hydroxytryptamine receptor 1A (Homo sapiens) (UniProt P08908); experiment: Intrinsic activity at human 5-HT1A receptor expressed in CHO cells assessed as increase of serotonin-induced [35S]GTPgammaS binding relative to serotonin; assay type: functional, cell-based; in short: as §1
T2 sequence (whole entry): T1 sequence (P08908 whole entry)

Ki [1] [nM]	EC50 [2] [nM]	Emax [3] [%]	Compound
26	–	–	Cc1ccc(CNCC2(F)CCN(C(=O)c3coc(Br)c3)CC2)nc1
27	12	95	Cc1ccc(CNCC2(F)CCN(C(=O)c3ccsc3)CC2)nc1
92	48	91	Cc1ccc(CNCC2(F)CCN(C(=O)C34CC5CC(CC(Cl)(C5)C3)C4)CC2)nc1
19	30	95	Cc1ccc(CNCC2(F)CCN(C(=O)c3ccc(Br)s3)CC2)nc1
330	–	–	Cc1ccc(CNCC2(F)CCN(C(=O)c3ccccc3-c3ccccc3)CC2)nc1
420	–	–	Cc1ccc(CNCC2(F)CCN(C(=O)c3ccc(-c4cccs4)s3)CC2)nc1
20	86	104	Cc1ccc(CNCC2(F)CCN(C(=O)c3scc4c3CCCC4)CC2)nc1
110	–	–	Cc1ccc(CNCC2(F)CC3CCC(C2)N3C(=O)c2ccc(F)c(Cl)c2)nc1 (stereo not drawn)
11	6.6	109	Cc1ccc(CNCC2(O)CCN(C(=O)c3ccc(F)c(Cl)c3)CC2)nc1
69	–	–	Cc1ccc(CNCC2(F)CCN(C(=O)c3cccc(-c4ccccc4)c3)CC2)nc1
8.3	20	101	Cc1ccc(CNCC2(F)CCN(C(=O)c3cc(C)cs3)CC2)nc1
37	130	100	Cc1ccc(CNCC2(F)CCN(C(=O)c3cc4sccc4s3)CC2)nc1
64	34	87	Cc1ccc(CNCC2(F)CCN(C(=O)c3cc4ccccc4o3)CC2)nc1
320	–	–	Cc1ccc(CNCC2(F)CCN(C(=O)c3cc4ccc3CCc3ccc(cc3)CC4)CC2)nc1
94	–	–	Cc1ccc(CNCC2(F)CCN(C(=O)c3cc4ccccc4[nH]3)CC2)nc1
340	–	–	Cc1ccc(CNCC2(F)CC3CCC(C2)N3C(=O)c2ccccc2)nc1 (stereo not drawn)
260	–	–	Cc1ccc(CNCC2(F)CC3CCC(C2)N3C(=O)c2ccsc2)nc1 (stereo not drawn)
35	–	–	Cc1ccc(CNCC2(F)CCN(C(=O)c3ccc(F)s3)CC2)nc1
182	240	99	Cc1ccc(CNCC2(F)CCN(C(=O)c3ccoc3)CC2)nc1
15	13	96	Cc1ccc(CNCC2(F)CCN(C(=O)c3ccccc3)CC2)nc1
25	59	97	Cc1ccc(CNCC2(F)CCN(C(=O)c3sc4sccc4c3Cl)CC2)nc1
180	93	80	Cc1ccc(CNCC2(F)CCN(C(=O)c3cc4ccccn4n3)CC2)nc1

Ki [1] [nM]	EC50 [2] [nM]	Emax [3] [%]	Compound
220	–	–	Cc1ccc(CNCC2(F)CCN(C(=O)c3cc4cc(Br)ccc4s3)CC2)nc1
1300	–	–	Cc1ccc(CNCC2(F)CCN(C(=O)C34CC5CC(C3)CC(C(F)(F)C(F)C(F)(F)F)(C5)C4)CC2)nc1 (stereo not drawn)
32	20	104	Cc1ccc(CNCC2(F)CCN(C(=O)c3sccc3Br)CC2)nc1
46	39	103	Cc1ccc(CNCC2(F)CCN(C(=O)c3cc4ccsc4s3)CC2)nc1
910	–	–	Cc1ccc(CNCC2(F)CCN(C(=O)c3cc[nH]n3)CC2)nc1
1300	600	90	Cc1ccc(CNCC2(F)CCN(C(=O)C34CC5CC(CC(O)(C5)C3)C4)CC2)nc1
56	99	93	COc1cscc1C(=O)N1CCC(F)(CNCc2ccc(C)cn2)CC1
380	100	94	Cc1ccc(CNCC2(F)CCN(C(=O)c3ccc4[nH]ccc4c3)CC2)nc1
190	240	116	Cc1ccc(CNCC2(F)CCN(C(=O)c3cc4ccccc4s3)CC2)nc1
660	–	–	Cc1ccc(CNCC2(F)CCN(C(=O)c3ccc[nH]3)CC2)nc1
15	52	110	Cc1ccc(CNCC2(F)CCN(C(=O)c3ccc4ccccc4c3)CC2)nc1
79	–	–	Cc1ccc(CNCC2(O)CCN(C(=O)c3ccccc3)CC2)nc1
360	–	–	Cc1ccc(CNCC2(F)CCN(C(=O)c3sccc3-n3cccc3)CC2)nc1
19	26	96	Cc1ccc(CNCC2(F)CCN(C(=O)C34CCCC(CCC3)C4)CC2)nc1
25	30	99	Cc1ccc(CNCC2(F)CCN(C(=O)c3sccc3Cl)CC2)nc1
470	–	–	Cc1ccc(CNCC2(F)CCN(C(=O)c3ccc(-c4ccccn4)s3)CC2)nc1
18	50	102	COc1c(C(=O)N2CCC(F)(CNCc3ccc(C)cn3)CC2)csc1Cl
8.9	–	–	Cc1ccc(CNCC2(F)CCN(C(=O)c3cc(Br)c(Br)o3)CC2)nc1
11	47	96	Cc1ccc(CNCC2(F)CCN(C(=O)C34CC5CC(CC3C5)C4)CC2)nc1
160	–	–	Cc1ccc(CNCC2(F)CCN(C(=O)C3CCc4ccccc4C3)CC2)nc1 (stereo not drawn)
17	11	98	Cc1ccc(CNCC2(F)CCN(C(=O)C34CC5CC(CC(C5)C3)C4)CC2)nc1
93	310	96	Cc1ccc(CNCC2(F)CCN(C(=O)c3cnn4ccccc34)CC2)nc1

Ki [1] [nM]	EC50 [2] [nM]	Emax [3] [%]	Compound
470	–	–	Cc1ccc(CNCC2(F)CCN(C(=O)C34CC5CC(C)(CC(C)(C5)C3)C4)CC2)nc1
21	46	101	Cc1ccc(CNCC2(F)CCN(C(=O)c3ccc(Cl)s3)CC2)nc1
120	–	–	Cc1ccc(CNCC2(F)CCN(C(=O)C34CC5CC(CC(Br)(C5)C3)C4)CC2)nc1
910	–	–	Cc1ccc(CNCC2(F)CCN(C(=O)c3ccc4[nH]nnc4c3)CC2)nc1
300	–	–	Cc1ccc(CNCC2(F)CCN(C(=O)c3ccc(-c4ccccc4)cc3)CC2)nc1
120	–	–	Cc1ccc(CNCC2(O)CCN(C(=O)c3ccsc3)CC2)nc1
460	–	–	Cc1ccc(CNCC2(F)CCN(C(=O)C34CC5CC(C)(CC(Br)(C5)C3)C4)CC2)nc1 (stereo not drawn)
29	–	–	CCC12CC3CC(C1)CC(C(=O)N1CCC(F)(CNCc4ccc(C)cn4)CC1)(C3)C2
450	–	–	Cc1ccc(CNCC2(F)CCN(C(=O)c3ccc(-c4csc(C)n4)s3)CC2)nc1
14	42	104	Cc1ccc(CNCC2(F)CCN(C(=O)c3ccc(C)s3)CC2)nc1
32	63	102	Cc1ccc(CNCC2(F)CCN(C(=O)c3sc(Br)c4c3OCCO4)CC2)nc1
4.8	–	–	Cc1ccc(CNCC2(F)CCN(C(=O)c3cc(Br)c(Br)s3)CC2)nc1
74	8.6	77	Cc1ccc(CN(C)CC2(F)CCN(C(=O)c3ccc(F)c(Cl)c3)CC2)nc1
17	62	95	COc1c(C(=O)N2CCC(F)(CNCc3ccc(C)cn3)CC2)csc1Br
500	–	–	Cc1ccc(CNCC2(F)CCN(C(=O)c3ccc(-c4ccccc4)s3)CC2)nc1
1600	–	–	Cc1ccc(CNC[C@@]2(O)C[C@H]3CCC[C@@H](C2)N3C(=O)c2ccccc2)nc1 (stereo in doubt; 43)
16	–	–	Cc1ccc(CNCC2(F)CCN(C(=O)c3ccsc3Br)CC2)nc1
150	–	–	Cc1ccc(CNC[C@@]2(O)C[C@H]3CCC[C@@H](C2)N3C(=O)c2ccccc2)nc1 (stereo in doubt; 41)
3500	–	–	Cc1ccc(CNCC2(F)CCN(C(=O)c3ccc4[nH]cnc4c3)CC2)nc1
18	54	91	CSc1ccc(C(=O)N2CCC(F)(CNCc3ccc(C)cn3)CC2)s1
26	35	96	Cc1ccc(CNCC2(F)CCN(C(=O)c3sccc3C)CC2)nc1

Compound	Ki [1] [nM]	EC50 [2] [nM]	Emax [3] [%]
Cc1ccc(CNCC2(O)CC3CCC(C2)N3C(=O)c2ccc(F)c(Cl)c2)nc1 (stereo not drawn)	17	18	121
Cc1ccc(CNCC2(O)CC3CCC(C2)N3C(=O)c2ccsc2)nc1 (stereo not drawn)	43	32	101
Cc1ccc(CNC[C@@]2(O)C[C@H]3CC[C@@H](C2)N3C(=O)c2ccccc2)nc1 (stereo in doubt; 34) [listing 1 of 2 here]	–	–	113
Cc1ccc(CNC[C@@]2(O)C[C@H]3CC[C@@H](C2)N3C(=O)c2ccccc2)nc1 (stereo in doubt; 38) [listing 1 of 2 here]	63	–	–
Cc1ccc(CNC[C@@]2(O)C[C@H]3CC[C@@H](C2)N3C(=O)c2ccccc2)nc1 (stereo in doubt; 34) [listing 2 of 2 here]	100	270	–
Cc1ccc(CNCC2(F)CCN(C(=O)c3cc4ccccc4[te]3)CC2)nc1	51	36	46
Cc1ccc(CNC[C@@]2(O)C[C@H]3CC[C@@H](C2)N3C(=O)c2ccccc2)nc1 (stereo in doubt; 38) [listing 2 of 2 here]	–	–	< 10

From ChEMBL document CHEMBL1255227, “Novel pyridylmethylamines as highly selective 5-HT(1A) superagonists” (J Med Chem, 2010)
